Columns and labels:
Format in all cases: functional, Oryctolagus cuniculus, Platelet
[1] = Antiplatelet aggregation activity in PAF-induced rabbit platelets assessed as aggregation at 100 ug/ml
How it was run: (§1)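 Platelets preincubated 3 min at 37° with test agent (100 µg/ml) or 0.5% DMSO as control, then challenged with an inducer: ADP 20 µM, PAF 2 ng/ml, arachidonic acid 100 µM, collagen 10 µg/ml. Percent aggregation reported as means ± S.E.M., n = 3–6, compared against the respective control.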

[2] = Antiplatelet aggregation activity in collagen-induced rabbit platelets assessed as aggregation at 100 ug/ml; how it was run: as §1
[3] = Antiplatelet aggregation activity in ADP-induced rabbit platelets assessed as aggregation at 100 ug/ml; how it was run: as §1
[4] = Antiplatelet aggregation activity in arachidonic acid-induced rabbit platelets assessed as aggregation at 100 ug/ml; how it was run: as §1

Compound | Activity [1] [%] | Activity [2] [%] | Activity [3] [%] | Activity [4] [%]
CC(C)CC(=O)O[C@H]1c2c(ccc3ccc(=O)oc23)OC(C)(C)[C@H]1OC(=O)CC(C)C | 0 | 39.3 | 8.8 | 49.8
CC(C)=CC(=O)O[C@H]1c2c(ccc3ccc(=O)oc23)OC(C)(C)[C@H]1OC(=O)C=C(C)C (relative stereo) | 73.2 | 72.3 | 61.7 | 43.6
CC(C)=CC(=O)O[C@H]1c2c(ccc3ccc(=O)oc23)OC(C)(C)[C@H]1OC(=O)CC(C)C (relative stereo) | 57.4 | 75.7 | 64 | 76.3

From ChEMBL document CHEMBL1149745, “An antiplatelet aggregation principle and X-ray structural analysis of cis-khellactone diester from Peucedanum japonicum” (1992)
